In test [1] the test system is Brassica juncea. The test is described as follows: Stress inducing elicitor activity in Brassica juncea cv. Cutlass assessed as induction of phytoalexins production. It is filed as functional, organism-based. The gist of the method: (§1)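 Test solutions applied to leaves of whole plants. Plants were grown in a growth chamber at 24 ± 2 °C on a 16 h light / 8 h dark cycle. Treated plants were incubated in a growth cabinet. Control leaves received MeOH/H2O (1:1). Elicitation was scored by HPLC-DAD of leaf extracts as phytoalexins absent from control plants. Assays were run in triplicate, at least twice.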

The subject of test [2] is Brassica napus. The test is described as follows: Stress inducing elicitor activity in Brassica napus cv. Wester assessed as induction of phytoalexins production. It is filed as functional, organism-based. The gist of the method:
as §1

In test [3] the test system is Brassica juncea. The test is described as follows: Stress inducing elicitor activity in Brassica juncea cv. Cutlass. The class given is functional, organism-based. The gist of the method:
as §1

In test [4] the test system is Brassica napus. The test is described as follows: Stress inducing elicitor activity in Brassica napus cv. Wester. The class given is functional, organism-based. The gist of the method: as §1
In test [5] the test system is Brassica juncea. The test is described as follows: Induction necrosis on leaves of Brassica juncea cv. Cutlass at 0.5 mM. The class given is functional, organism-based.
For test [6], the system named is Brassica napus. Description: Induction necrosis on leaves of Brassica napus cv. Wester at 0.5 mM. The class given is functional, organism-based.
The subject of test [7] is Brassica napus. The test is described as follows: Stress inducing elicitor activity in Brassica napus cv. Wester assessed as induction of spirobrassinin production at 1 mM. It is filed as functional, organism-based. The gist of the method: (§2)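 Test solutions applied to leaves of whole plants (B. juncea cv. Cutlass, B. napus cv. Westar) grown in a growth chamber at 24 ± 2 °C with 16 h light / 8 h dark; plants then incubated in a growth cabinet. Leaf extracts analysed by HPLC-DAD for phytoalexins and indolyl stress metabolites against controls treated with MeOH/H2O (1:1). Run in triplicate, at least twice.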

Test [8] relates to Brassica napus. The test is described as follows: Stress inducing elicitor activity in Brassica napus cv. Wester assessed as increase in indolyl-3-acetonitrile levels relative to control. The class given is functional. The gist of the method:
as §2

Test [9] has as its system Brassica juncea. Description: Stress inducing elicitor activity in Brassica juncea cv. Cutlass as induction of spirobrassinin production at 1 mM. The class given is functional, organism-based. The gist of the method: as §1
Test [10] relates to Brassica juncea. The test is described as follows: Stress inducing elicitor activity in Brassica juncea cv. Cutlass assessed as increase in indolyl-3-acetonitrile levels relative to control. It is filed as functional. The gist of the method: as §2
Test [11] deals with Brassica napus. Description: Stress inducing elicitor activity in Brassica napus cv. Wester assessed as increase in 1-methoxyindolyl-3-acetonitrile levels relative to control. It is filed as functional. The gist of the method:
as §2

Test [12] relates to Brassica juncea. Description: Stress inducing elicitor activity in Brassica juncea cv. Cutlass assessed as increase in 1-methoxyindolyl-3-acetonitrile levels relative to control. It is filed as functional. The gist of the method:
as §2

Test [13] deals with Brassica juncea. The test is described as follows: Stress inducing elicitor activity in Brassica juncea cv. Cutlass assessed as induction of brassilexin production at 1 mM. The class given is functional, organism-based. The gist of the method:
as §2

Test [14] has as its system Brassica juncea. The test is described as follows: Stress inducing elicitor activity in Brassica juncea cv. Cutlass assessed as induction of cyclobrassinin production at 1 mM. It is filed as functional, organism-based. The gist of the method:
as §2

For test [15], the system named is Brassica juncea. Description: Stress inducing elicitor activity in Brassica juncea cv. Cutlass assessed as induction of rutalexin production at 1 mM. The class given is functional, organism-based. The gist of the method: as §2
The subject of test [16] is Brassica juncea. The test is described as follows: Stress inducing elicitor activity in Brassica juncea cv. Cutlass assessed as induction of spirobrassinin production at 1 mM. It is filed as functional, organism-based. The gist of the method:
as §2

The test system of test [17] is Brassica juncea. The test is described as follows: Stress inducing elicitor activity in Brassica juncea cv. Cutlass assessed as induction of brassilexin production at 0.5 mM. It is filed as functional, organism-based. The gist of the method:
as §2

Test [18] relates to Brassica juncea. The test is described as follows: Stress inducing elicitor activity in Brassica juncea cv. Cutlass assessed as induction of cyclobrassinin production at 0.5 mM. The class given is functional, organism-based. The gist of the method:
as §2

The test system of test [19] is Brassica juncea. The test is described as follows: Stress inducing elicitor activity in Brassica juncea cv. Cutlass assessed as induction of rutalexin production at 0.5 mM. The class given is functional, organism-based. The gist of the method: as §2
Test [20] concerns Brassica juncea. The test is described as follows: Stress inducing elicitor activity in Brassica juncea cv. Cutlass assessed as induction of spirobrassinin production at 0.5 mM. The class given is functional, organism-based. The gist of the method: as §2
For test [21], the system named is Brassica napus. The test is described as follows: Stress inducing elicitor activity in Brassica napus cv. Wester assessed as induction of spirobrassinin production at 0.5 mM. The class given is functional, organism-based. The gist of the method: as §2

Molecules are shown by their SMILES. Active and inactive are the calls of the source. The calls are words filed in the database; no cut-off is given here.

The values that follow come from ChEMBL document CHEMBL1139423, “Stress-driven discovery of metabolites from the phytopathogenic fungus Leptosphaeria maculans: structure and activity of leptomaculins A-E” (2008).

Regarding `C/C=C1/NC(=O)[C@H](C(C)C)NC(=O)[C@@H](CC(C)C)NC(=O)[C@H](CC(C)C)OC(=O)[C@H](Cc2ccccc2)OC1=O`, the outcome with Brassica juncea [1] and in the test with Brassica napus [2] was inactive.

On to `CC(=O)O[C@H]1[C@]2(O)C[C@]34SSSS[C@](CO)(C(=O)N3[C@@H]2C[C@]12O[C@H](C)C(C)(C)C2=O)N(C)C4=O`, for which the outcome in the test with Brassica juncea [3] and with Brassica napus [4] was inactive.

In the case of `CC(=O)O[C@H]1[C@]2(O)C[C@]34SSS[C@](CO)(C(=O)N3[C@@H]2C[C@]12O[C@H](C)C(C)(C)C2=O)N(C)C4=O`, the result in the test on Brassica juncea [3] and with Brassica napus [4] was inactive.

Consider `CC(=O)O[C@H]1[C@]2(O)C[C@]34S[C@](CO)(C(=O)N3[C@@H]2C[C@]12O[C@H](C)C(C)(C)C2=O)N(C)C4=O`, for which the outcome with Brassica juncea [5] and in the test with Brassica napus [6] was Active. The result with Brassica juncea [3] and with Brassica napus [4] was inactive.

Regarding `CC(C)=CCOc1ccc(C[C@@H]2NC(=O)[C@H](CO)NC2=O)cc1`, the outcome in the test with Brassica juncea [1] and in the test with Brassica napus [2] was inactive.

For `C[C@H]1O[C@]2(C[C@H]3N4C(=O)[C@@]5(CO)SS[C@]4(C[C@@]3(O)[C@@H]2O)C(=O)N5C)C(=O)C1(C)C` [DEACETYLSIRODESMIN PL], the result in the test with Brassica napus [7], in the test on Brassica juncea [9], in the test with Brassica juncea [5] and with Brassica napus [6] was Active. The “fold change (FC)” value in the test on Brassica napus [8], in the test with Brassica juncea [10], in the test on Brassica napus [11] and with Brassica juncea [12] was 8 throughout.

Regarding `CC(=O)O[C@H]1[C@]2(O)C[C@]34SS[C@](CO)(C(=O)N3[C@@H]2C[C@]12O[C@H](C)C(C)(C)C2=O)N(C)C4=O` [SIRODESMIN PL], the outcome in the test on Brassica juncea [13], with Brassica juncea [14], with Brassica juncea [15], in the test on Brassica juncea [16], in the test on Brassica napus [7] and with Brassica juncea [17] was Active. Also, the outcome with Brassica juncea [18], in the test with Brassica juncea [19], in the test on Brassica juncea [20], in the test on Brassica napus [21], in the test with Brassica juncea [5] and in the test with Brassica napus [6] was Active. Also, the “fold change (FC)” value in the test with Brassica napus [8], in the test on Brassica juncea [10], in the test on Brassica napus [11] and with Brassica juncea [12] was 8 throughout.
